# Experimental data taken from publication PMC3445775 (Hepatology (Baltimore, Md.), 2012).
# Entries after “also recorded” stand apart in the source; their conditions may differ.
# Tests used:
# [1] = system: FATP5 and FATP2; assay: Inhibition reversibility assay; format: cell-based, human; conditions: 30 min treatment followed by brief washes with PBS
# [2] = biological target: T1, human FATP5 (Homo sapiens, UniProt Q9Y2P5); format: cell-based; conditions: for inhibition of FATP5-mediated LCFA uptake: result in words
# T1 sequence (Q9Y2P5 1-690): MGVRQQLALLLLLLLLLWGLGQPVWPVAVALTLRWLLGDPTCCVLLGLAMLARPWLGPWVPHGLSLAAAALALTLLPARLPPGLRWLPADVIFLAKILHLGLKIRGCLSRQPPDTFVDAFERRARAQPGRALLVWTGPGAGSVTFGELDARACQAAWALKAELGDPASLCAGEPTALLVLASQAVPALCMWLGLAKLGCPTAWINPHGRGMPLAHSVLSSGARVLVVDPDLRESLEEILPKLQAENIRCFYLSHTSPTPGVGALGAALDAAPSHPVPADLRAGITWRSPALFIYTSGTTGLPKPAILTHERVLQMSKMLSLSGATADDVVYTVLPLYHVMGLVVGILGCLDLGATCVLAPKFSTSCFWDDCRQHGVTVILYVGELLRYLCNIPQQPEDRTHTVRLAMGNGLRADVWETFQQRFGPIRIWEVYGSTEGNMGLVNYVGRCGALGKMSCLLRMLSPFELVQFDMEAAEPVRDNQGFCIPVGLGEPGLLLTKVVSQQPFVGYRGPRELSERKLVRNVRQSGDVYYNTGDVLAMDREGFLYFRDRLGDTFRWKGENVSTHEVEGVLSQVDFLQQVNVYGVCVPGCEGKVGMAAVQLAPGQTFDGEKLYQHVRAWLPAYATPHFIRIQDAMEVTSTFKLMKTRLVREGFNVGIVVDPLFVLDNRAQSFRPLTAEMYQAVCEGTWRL
# Procedure, shortened: (§1)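 HEK-293 cells stably expressing human FATP4, FATP2 or FATP5 were maintained in DMEM/10% FBS with 1 mg/ml G418. Cells were plated at 30,000–50,000/well overnight to 50–70% confluency. They were preincubated 30 min (5% CO2) with test compound, diluted from DMSO stock into HBSS with 20 mM HEPES, 4.5 g/L glucose and 0.1% fatty-acid-free BSA. Compound in quencher mix containing 2 μM C1-BODIPY-C12 was then added. Fluorescence (ex 488/em 515 nm, bottom read) was recorded every 2 min for 2 h, and uptake velocities were derived by linear regression.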
# [3] = biological target: human FATP2 (Homo sapiens, UniProt O14975); format: cell-based; conditions: for inhibition of FATP2-mediated LCFA uptake: result in words
# Procedure, shortened: as §1
# [4] = system: 293 cells; assay: XTT toxicity assay, stable 293 cell lines; format: cell-based, human; conditions: 48 hours
# Procedure, shortened: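 Stable 293 cells in DMEM/FBS were incubated overnight in 5% CO2. The indicated test compound or DMSO control was added, and after a further 48 h viability was measured with an XTT kit per the manufacturer's instructions.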
# [5] = system: primary mouse hepatocytes from C57Bl/6 animals; assay: Quencher based LCFA uptake assay, wild-type mouse primary hepatocytes; format: cell-based
# [6] = system: hepatic TAG content; assay: 7 week bile acid supplemented high-fat diet feeding; format: in vivo, mouse
# [7] = system: hepatic LCFA uptake; assay: Non-radioactive in vivo hepatic LCFA uptake assay; set-up: species or system mouse; conditions: WT mice, acute injection
# [8] = biological target: hsFATP4 (Homo sapiens, UniProt Q6P1M0); assay: Quencher-based LCFA uptake assay, FATP4 expressing 293 cells; format: cell-based; conditions: result in words
# Procedure, shortened: as §1
# [9] = system: hepatic triglyceride accumulation; assay: Chronic bile acid injection during high-fat diet; format: in vivo, mouse; conditions: 3.2 mg/kg s.c. daily, 47 days
# Procedure, shortened: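 Individually housed mice on a high-fat diet (60% calories from fat) received daily s.c. injections of test compound, 3.2 mg/kg in 20 μl DMSO, above the right hip for 47 days. Controls received DMSO vehicle. Mice were fasted 4 h and euthanised with CO2, and injection sites were checked for precipitate. Liver lysates were assayed for protein (BCA) and TAG.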
# [10] = system: primary human hepatocytes; assay: FACS-based LCFA uptake assay, primary human hepatocytes; format: cell-based; conditions: 10 or 100 μM, viable cells
# Procedure, shortened: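 Suspended primary human hepatocytes were pretreated with test compound at 10 or 100 μM in DMEM (37°C, 5% CO2, 30 min). C1-BODIPY-C12 bound to 0.1% BSA was then added to a final 2 μM for 30 min at 37°C. Uptake was stopped on ice, and cells were centrifuged at 4°C and resuspended in cold PBS. Propidium iodide was added, and mean BODIPY fluorescence of 5000 viable PI-negative cells was taken from histogram plots.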
# [11] = 0.5mg/g in high fat food, 7 weeks
# Chain of hsFATP4 (Q6P1M0 whole entry): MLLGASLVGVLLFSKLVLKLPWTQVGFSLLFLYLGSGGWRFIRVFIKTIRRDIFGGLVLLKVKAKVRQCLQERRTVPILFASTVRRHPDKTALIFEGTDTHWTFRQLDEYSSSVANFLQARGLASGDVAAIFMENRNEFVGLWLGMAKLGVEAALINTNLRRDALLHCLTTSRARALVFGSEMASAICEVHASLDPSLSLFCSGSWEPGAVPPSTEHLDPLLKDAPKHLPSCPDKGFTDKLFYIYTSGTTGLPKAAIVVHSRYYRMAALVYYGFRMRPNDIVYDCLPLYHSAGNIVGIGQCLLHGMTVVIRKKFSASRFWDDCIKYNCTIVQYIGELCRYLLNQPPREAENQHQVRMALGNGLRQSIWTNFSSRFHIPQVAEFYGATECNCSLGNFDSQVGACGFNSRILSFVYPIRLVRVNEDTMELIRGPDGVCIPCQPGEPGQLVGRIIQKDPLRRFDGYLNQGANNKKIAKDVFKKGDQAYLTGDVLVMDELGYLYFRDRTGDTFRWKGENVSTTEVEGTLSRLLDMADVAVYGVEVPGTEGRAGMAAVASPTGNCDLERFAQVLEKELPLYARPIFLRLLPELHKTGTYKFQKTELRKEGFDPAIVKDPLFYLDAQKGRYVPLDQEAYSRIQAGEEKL
smiles,measurement,setting,value
"C[C@H](CCC(=O)O)[C@H]1CC[C@H]2[C@@H]3[C@H](O)C[C@@H]4C[C@H](O)CC[C@]4(C)[C@H]3C[C@H](O)[C@]12C [CA, cholic acid]",Reversible Inhibition,[1],complete reversibility and Yes
same,IC50,[2],31 µM
same,inhibition of FATP5-mediated LCFA uptake,[2],specifically inhibited FATP5-mediated LCFA uptake
"COc1cc(/C=C2/SC(=S)N(c3cccc(Cl)c3)C2=O)cc(Br)c1O [CB-2, (5E)-5-[(3-bromo-4-hydroxy-5-methoxyphenyl)methylene]-3-(3-chlorophenyl)-2-thioxothiazolidin-4-one, reference compound]",IC50,[3],8 µM
same,Reversible Inhibition,[1],Yes
"O=c1cc(-c2ccc([N+](=O)[O-])cc2)nc2c(-c3ccc(Cl)cc3)c(Cc3ccccc3)[nH]n12 [CB-5, 2-benzyl-3-(4-chlorophenyl)-5-(4-nitrophenyl)-1H-pyrazolo[5,1-b]pyrimidin-7-one, reference compound]",toxicity (XTT assay),[4],marked cytotoxicity
same,IC50,[3],18 µM
same,Reversible Inhibition,[1],No (tox)
same,IC50,[2],7 µM
"Oc1c(C2=NCCNC(C(F)(F)F)=C2)ccc2ccccc12 [CB-6, 2-[7-(trifluoromethyl)-2,3-dihydro-1H-1,4-diazepin-5-yl]naphthalen-1-ol, reference compound]",IC50,[3],12 µM
same,Reversible Inhibition,[1],irreversible and No
same,IC50,[2],38 µM
"C[C@H](CCC(=O)O)[C@H]1CC[C@H]2[C@@H]3[C@H](O)C[C@@H]4C[C@H](O)CC[C@]4(C)[C@H]3CC[C@]12C [CDCA, chenodeoxycholic acid]",Reversible Inhibition,[1],complete reversibility and Yes
same,IC50,[2],10 µM
same,inhibition of FATP5-mediated LCFA uptake,[2],specifically inhibited FATP5-mediated LCFA uptake
"C[C@H](CCC(=O)O)[C@H]1CC[C@H]2[C@@H]3CC[C@@H]4C[C@H](O)CC[C@]4(C)[C@H]3CC[C@]12C [LCA, lithocholic acid]",inhibition of LCFA uptake by primary mouse hepatocytes,[5],no inhibition
same,body weight,[6]; [11],Neither DCA nor LCA feeding resulted in changes
same,caloric output over a 36h period,[6]; [11],Neither DCA nor LCA feeding resulted in changes
same,food intake,[6]; [11],Neither DCA nor LCA feeding resulted in changes
same,respiratory rate,[6]; [11],Neither DCA nor LCA feeding resulted in changes
same,effect on liver TAG content,"[6]; result in words, LCA in high-fat diet model",had no effect
same,effect on in vivo hepatic LCFA uptake,[7],had no effect
same,inhibition of FATP2-mediated LCFA uptake,[3],no inhibition
same,inhibition of FATP4 LCFA uptake,[8],"neither DCA, UDCA, nor LCA inhibited; also recorded: No inhibition"
same,inhibition of FATP5-mediated LCFA uptake,[2],no inhibition
same,body weight,[9],nor did it affect food consumption or body weight
same,food consumption,[9],nor did it affect food consumption or body weight
same,respiration,[9],neither triggered an increase in respiration
"C[C@H](CCC(=O)NCCS(=O)(=O)O)[C@H]1CC[C@H]2[C@@H]3CC[C@@H]4C[C@H](O)CC[C@]4(C)[C@H]3C[C@H](O)[C@]12C [TDCA, taurodeoxycholic acid]",inhibition of FATP2-mediated LCFA uptake,[3],inhibited neither FATP2 nor FATP5
same,inhibition of FATP5-mediated LCFA uptake,[2],inhibited neither FATP2 nor FATP5
"CC(CCC[C@@H](C)[C@H]1CC[C@H]2[C@@H]3[C@H](O)C[C@@H]4C[C@H](O)CC[C@]4(C)[C@H]3C[C@H](O)[C@]12C)C(=O)O (stereo partly drawn) [THCA, 3a,7a,12a-Trihydroxy-5β-cholestanoic acid]",inhibition of FATP2-mediated LCFA uptake,[3],no inhibition
same,inhibition of FATP5-mediated LCFA uptake,[2],weak inhibition
"C[C@H](CCC(=O)NCCS(=O)(=O)O)[C@H]1CC[C@H]2[C@@H]3[C@@H](O)C[C@@H]4C[C@H](O)CC[C@]4(C)[C@H]3CC[C@]12C [TUDCA, tauroursodeoxycholic acid]",inhibition of LCFA uptake by primary human hepatocytes,[10],but not TUDCA
same,inhibition of FATP2-mediated LCFA uptake,[3],did not inhibit
same,inhibition of FATP5-mediated LCFA uptake,[2],did not inhibit
C[C@H](CCC(=O)O)[C@H]1CC[C@H]2[C@@H]3[C@H](O)[C@@H](O)[C@@H]4C[C@H](O)CC[C@]4(C)[C@H]3CC[C@]12C [alpha-muricholic acid],inhibition of FATP5-mediated LCFA uptake,[2],no effect on LCFA uptake
